The target in test [1] is T1, Alpha-1B adrenergic receptor (Homo sapiens, UniProt P35368).
T1 sequence (P35368 whole entry): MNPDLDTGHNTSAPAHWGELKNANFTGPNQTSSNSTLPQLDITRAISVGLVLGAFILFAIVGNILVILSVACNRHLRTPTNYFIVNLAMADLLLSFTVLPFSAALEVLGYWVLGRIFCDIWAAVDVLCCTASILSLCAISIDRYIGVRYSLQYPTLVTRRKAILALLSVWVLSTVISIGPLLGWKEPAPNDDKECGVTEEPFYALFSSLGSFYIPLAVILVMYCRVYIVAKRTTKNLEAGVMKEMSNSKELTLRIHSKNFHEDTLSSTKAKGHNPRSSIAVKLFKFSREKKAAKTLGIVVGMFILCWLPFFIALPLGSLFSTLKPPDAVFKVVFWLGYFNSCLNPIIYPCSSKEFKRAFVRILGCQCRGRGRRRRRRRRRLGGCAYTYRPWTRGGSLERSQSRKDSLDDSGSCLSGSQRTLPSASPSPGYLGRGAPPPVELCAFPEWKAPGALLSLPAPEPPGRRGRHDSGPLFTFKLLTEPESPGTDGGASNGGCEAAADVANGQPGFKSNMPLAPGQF
In words: Binding affinity to human alpha1B adrenergic receptor.

In test [2] the target is T2, Alpha-1B adrenergic receptor (Rattus norvegicus) (UniProt P15823).
T2 sequence (whole entry): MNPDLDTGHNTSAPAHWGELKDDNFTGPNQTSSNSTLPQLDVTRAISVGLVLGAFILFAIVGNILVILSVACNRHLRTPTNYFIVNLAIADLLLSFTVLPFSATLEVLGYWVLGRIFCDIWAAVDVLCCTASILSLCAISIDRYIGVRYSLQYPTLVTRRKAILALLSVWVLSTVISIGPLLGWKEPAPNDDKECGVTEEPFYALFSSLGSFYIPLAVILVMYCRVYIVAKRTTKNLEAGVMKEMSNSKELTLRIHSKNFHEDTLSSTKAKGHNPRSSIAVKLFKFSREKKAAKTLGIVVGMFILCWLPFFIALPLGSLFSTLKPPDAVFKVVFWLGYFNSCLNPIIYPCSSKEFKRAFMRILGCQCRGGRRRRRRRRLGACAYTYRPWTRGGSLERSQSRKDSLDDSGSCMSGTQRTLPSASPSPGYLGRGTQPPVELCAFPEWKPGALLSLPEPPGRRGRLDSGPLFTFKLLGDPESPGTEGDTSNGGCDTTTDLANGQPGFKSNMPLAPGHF
In words: Antagonist activity at alpha1B adrenergic receptor in Wistar rat spleen assessed as inhibition of phenylephrine-induced contraction incubated for 30 mins in presence of beta-adrenoceptor blocker propranolol hydrochloride. The class given is functional. In a few lines: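 Spleen bisected longitudinally into strips in Krebs with propranolol 4 μM, held at 1 g and equilibrated 2 h. Two isometric cumulative phenylephrine curves, each followed by 30 min washing. Third curve after 30 min vehicle or antagonist. Potency as pA2 (Schild) or pKB at one concentration (van Rossum). Responses as % of control maximum; n ≥ 4.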

Test [3] concerns the target T1, Alpha-1B adrenergic receptor. In words: Displacement of [3H]prazosin from human alpha1B adrenergic receptor expressed in CHO cell membranes after 30 mins by rapid filtration method. In a few lines: (§1)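 Membranes (30 μg protein) from CHO cells stably transfected with the human α1a, α1b or α1d receptor. Incubated 30 min at 25 °C in 50 mM Tris-HCl pH 7.4 with 0.1–0.4 nM [3H]prazosin and competitor 1 pM–10 μM. Nonspecific binding defined by 10 μM phentolamine. Stopped by rapid filtration through PEI-treated filters. IC50 converted to Ki by Cheng-Prusoff; pKi from 2–3 experiments in triplicate.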
A general note: Loss of bound radioactivity is the signal in a displacement assay; it reports binding, not function.

For test [4], the target named is T3, Alpha-1A adrenergic receptor (Rattus norvegicus, UniProt P43140).
T3 sequence (P43140 whole entry): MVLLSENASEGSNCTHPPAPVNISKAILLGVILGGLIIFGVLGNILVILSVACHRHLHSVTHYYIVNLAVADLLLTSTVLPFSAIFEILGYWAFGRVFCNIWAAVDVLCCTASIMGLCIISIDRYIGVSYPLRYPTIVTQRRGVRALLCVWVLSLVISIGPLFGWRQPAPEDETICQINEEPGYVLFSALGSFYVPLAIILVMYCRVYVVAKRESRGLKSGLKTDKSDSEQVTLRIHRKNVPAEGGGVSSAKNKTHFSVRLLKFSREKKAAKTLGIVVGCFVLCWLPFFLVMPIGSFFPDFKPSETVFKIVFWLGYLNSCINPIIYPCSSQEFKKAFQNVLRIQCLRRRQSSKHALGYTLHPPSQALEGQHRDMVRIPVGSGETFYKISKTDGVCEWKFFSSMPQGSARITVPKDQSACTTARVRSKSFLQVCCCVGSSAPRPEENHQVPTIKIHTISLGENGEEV
The experiment in a line: Antagonist activity at alpha1A adrenergic receptor in Wistar rat prostatic rat vas deferens assessed as inhibition of noradrenaline-induced contraction preincubated for 30 mins followed by noradrenaline addition measured after 45 mins in presence of cocaine hydrochloride. Type of test: functional. As to conditions: read-out: pA2 (converted). In a few lines:
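Prostatic rat vas deferens, 2 cm portions, held at 0.35 g in Tyrode (pH 7.4, 37 °C, 95% O2/5% CO2). Cocaine 10 μM added 20 min before the agonist. Tissue equilibrated 45 min and primed twice with 10 μM noradrenaline. Isotonic cumulative noradrenaline curves were run before and after 30 min antagonist. pA2 came from Schild plots (≥3 concentrations); otherwise pKB (van Rossum). n ≥ 4.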

Test [5] has as its target T4, Alpha-1D adrenergic receptor (Homo sapiens, UniProt P25100).
T4 sequence (P25100 whole entry): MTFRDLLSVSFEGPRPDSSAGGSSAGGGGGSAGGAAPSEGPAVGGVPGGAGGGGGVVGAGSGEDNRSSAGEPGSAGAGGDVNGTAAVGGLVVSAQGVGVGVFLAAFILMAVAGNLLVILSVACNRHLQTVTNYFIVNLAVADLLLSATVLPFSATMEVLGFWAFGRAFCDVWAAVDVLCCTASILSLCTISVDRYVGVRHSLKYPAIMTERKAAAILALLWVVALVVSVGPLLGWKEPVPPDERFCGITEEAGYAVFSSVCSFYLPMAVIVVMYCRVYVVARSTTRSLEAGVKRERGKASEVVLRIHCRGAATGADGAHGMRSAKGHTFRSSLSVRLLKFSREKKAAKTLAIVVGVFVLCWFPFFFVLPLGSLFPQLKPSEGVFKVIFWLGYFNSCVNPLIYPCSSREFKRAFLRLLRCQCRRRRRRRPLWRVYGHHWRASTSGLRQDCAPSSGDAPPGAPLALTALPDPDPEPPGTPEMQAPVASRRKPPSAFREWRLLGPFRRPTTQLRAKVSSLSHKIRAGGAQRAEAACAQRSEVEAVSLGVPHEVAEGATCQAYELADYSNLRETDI
In words: Displacement of [3H]prazosin from human alpha1D adrenergic receptor expressed in CHO cell membranes after 30 mins by rapid filtration method. In a few lines: as §1

For test [6], the target named is T5, Alpha-1A adrenergic receptor (Homo sapiens, UniProt P35348).
T5 sequence (P35348 whole entry): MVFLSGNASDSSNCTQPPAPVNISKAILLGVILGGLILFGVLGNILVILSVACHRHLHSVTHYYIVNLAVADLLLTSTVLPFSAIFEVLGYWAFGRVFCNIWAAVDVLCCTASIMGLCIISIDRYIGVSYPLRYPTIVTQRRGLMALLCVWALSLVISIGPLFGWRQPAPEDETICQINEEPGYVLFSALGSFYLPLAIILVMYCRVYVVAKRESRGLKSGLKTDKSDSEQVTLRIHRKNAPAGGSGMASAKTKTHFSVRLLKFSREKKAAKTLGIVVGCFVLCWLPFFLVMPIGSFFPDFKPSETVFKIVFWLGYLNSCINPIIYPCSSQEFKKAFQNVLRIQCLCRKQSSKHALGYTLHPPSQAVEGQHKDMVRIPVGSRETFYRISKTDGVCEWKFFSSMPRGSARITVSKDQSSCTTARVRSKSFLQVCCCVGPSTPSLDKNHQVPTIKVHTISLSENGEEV
The experiment in a line: Displacement of [3H]prazosin from human alpha1A adrenergic receptor expressed in CHO cell membranes after 30 mins by rapid filtration method. Put shortly: as §1

A word on the Ki: it is the equilibrium dissociation constant of an inhibitor or competing ligand from its target. A low value points to higher affinity. In general, pKb refers to the Kb on a negative log10 scale, so that one unit is a factor of ten.

As for `COc1cc2nc(N3CCN(C(=O)c4ccco4)[C@H]4CCCC[C@H]43)nc(N)c2cc1OC` [CYCLAZOSIN], in test [1], the inhibition constant Ki is 0.135 to 0.692 nM. Moreover, the pKb in test [2] stood at 8.86.
In the case of `COc1cc2nc(N3CCN(C(=O)c4ccco4)[C@@H]4CCCC[C@@H]43)nc(N)c2cc1OC`, the values for the inhibitory constant (Ki) in test [3], in test [5] and in test [6] were 0.0708 nM, 0.0603 nM and 0.589 nM, respectively. The Kb in test [4] was 0.589 nM. The pKb in test [2] came to 9.67.
